Series [1] concerns HL-60. In words: Antiproliferative activity against human HL60 cells by MTT assay. It is filed as functional, cell-based. On the technique in general: Tetrazolium dyes change colour on reduction, which living cells bring about.
The nature of series [2]: Solubility in phosphate buffer at pH 7.5. It is filed as physicochemical.
In series [3] the test system is KB. The series is described as follows: Antiproliferative activity against human KB cells by MTT assay. It is filed as functional, cell-based.
The test system of series [4] is BGC-823. In words: Antiproliferative activity against human BGC823 cells by MTT assay. It is filed as functional, cell-based.
For series [5], the system named is Bel-7402. In words: Antiproliferative activity against human Bel7402 cells by MTT assay. In kind it is functional, cell-based.
Series [6] has as its system Nucleic Acid. The series is described as follows: Binding affinity to calf thymus DNA at 4 x 10^-5 M at pH 7.5 by UV-Vis spectrophotometry. In kind it is nucleic-acid assay. The settings on record: Bos taurus. The procedure, abridged: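 UV–vis titration: compound at 4.0 × 10^-5 M with Ct-DNA added (0–400 μM) in 1 mM phosphate buffer pH 7.5, 20 mM NaCl, 5% DMSO (v/v), 25 °C. Absorbance read over 300–400 nm to avoid DNA interference; binding constants fitted at maximum absorption band.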

Series [7] relates to Nucleic Acid. In words: Binding affinity to calf thymus DNA at 4 x 10^-5 M at pH 7.5 by fluorescence spectrophotometry. In kind it is nucleic-acid assay. As to conditions: Bos taurus. The procedure, abridged: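 Emission quenching: compound at 4.0 × 10^-5 M, excitation 320 nm, 5.0 nm slits, titrated with Ct-DNA 0–400 μM in 1 mM phosphate buffer pH 7.5, 20 mM NaCl, 5% DMSO, 25 °C. F/F0 plotted against DNA concentration; Stern-Volmer constants derived.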

In series [8] the test system is Nucleic Acid. In words: Binding affinity to calf thymus DNA assessed as change in melting temperature at 5 x 10^-6 M at pH 7.5 relative to control. It is filed as nucleic-acid assay. As to conditions: Bos taurus.
Series [9] has as its system Nucleic Acid. The series is described as follows: Binding affinity to calf thymus DNA at 2 x 10^-5 M at pH 7.5 by circular dichroism. In kind it is nucleic-acid assay. The settings on record: Bos taurus. The procedure, abridged:
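Circular dichroism of Ct-DNA (6.0 × 10^-5 M) alone and with compound (2.0 × 10^-5 M), in 10 mM phosphate buffer pH 7.5 with 20 mM NaCl and 5% DMSO, 25 °C.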

pIC50: −log10 of the molar value. The source made the active and inactive calls. The calls are words filed in the database; no cut-off is given here.

The term pIC50 denotes the IC50 on a negative log10 scale, so that one unit is a factor of ten. Low values mean a high IC50, high ones a low IC50. Turning to `OCCOCCOc1ccc(-c2nc3c4ccccc4c4ccccc4c3[nH]2)cc1`, the pIC50 is 5.09 in series [1], 4.51 in series [3], 4.65 in series [4] and 4.74 in series [5]. Further, in series [2], the solubility result is on record as “Insoluble”.

Regarding `OCCOc1ccc(-c2nc3c4ccccc4c4ccccc4c3[nH]2)cc1`, the pIC50 in series [1] was 4.95; in [3], 5.15; in series [4] it was 5.20; in series [5], 5.33. Moreover, the solubility result in series [2] is “Insoluble”.

The term ΔTm denotes the change in melting temperature against a reference sample. In series [6], `Cn1c(-c2ccc(OCCO)cc2)[n+](C)c2c3ccccc3c3ccccc3c21` gave a K of 1.68 ×10⁶ /M. Further, the pIC50 is 4.61 in series [1], 4.84 in [3], 4.97 in [4] and 4.85 in series [5]. The result in [7] and in series [9] was Active. In addition, the ΔTm in series [8] turned out to be 4.8 °C.

As to `Cn1c(-c2ccc(OCCOCCO)cc2)[n+](C)c2c3ccccc3c3ccccc3c21`, the K in series [6] is 1.51 ×10⁶ /M. Besides, the pIC50 in series [1] was 4.92; in series [3], 4.96; in [4], 5.03; in [5], 4.97. Also, the result in series [7] and in [9] was Active. Further, the ΔTm in series [8] was determined as 4.2 °C.

In series [6], `Cn1c(-c2ccc(OCCOCCOCCO)cc2)[n+](C)c2c3ccccc3c3ccccc3c21` had a K of 0.709 ×10⁶ /M. Besides, the pIC50 in series [1] was 4.81; in series [3] it was 5.04; in series [4], 5.15; in series [5] it was 4.98. The result in series [7] and in [9] was Active. Further, the shift in melting temperature (ΔTm) in series [8] was determined as 4 °C.

As to `OCCOCCOCCOc1ccc(-c2nc3c4ccccc4c4ccccc4c3[nH]2)cc1`, the pIC50 in series [1] is 4.92; in [3], 4.35; in series [4], 4.62; in series [5], 4.55. Moreover, the solubility result in [2] is “Insoluble”.

These data come from ChEMBL document CHEMBL2146443, “Cytotoxicity and DNA binding property of phenanthrene imidazole with polyglycol side chains” (Bioorg Med Chem Lett, 2012).
